Measurements published in ChEMBL document CHEMBL1212693, “Dorsomorphin inhibits BMP signals required for embryogenesis and iron metabolism” (Nat Chem Biol, 2008).
Activity calls are given as the source filed them. The rule behind the calls is not given here.

What was measured:
Danio rerio [1] = species on record: Danio rerio; assay: Inhibition of BMPR1 in zebrafish assessed as embryonic axis dorsalization at 20 uM treated at 2 hrs post-fertilization measured after 36 hrs in presence of 1 ng chordin morpholino
How it was run: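 Wild-type zebrafish embryos injected with 1 ng chordin morpholino, then exposed to vehicle or compound (20 µM) at 2 h.p.f. Photographed at 36 h.p.f. to score the intermediate cell mass and ventral tail fin structures.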

Danio rerio [2] = species on record: Danio rerio; assay: Inhibition of BMPR1 in zebrafish assessed as penetrance of mild embryonic axis dorsalization at 7.5 uM treated at 3 hrs post-fertilization measured at 48 hrs; parameters: scale not given: the % may be the effect or the level left
How it was run: (§1)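 Compound added at the stated times and concentrations. Gross morphology scored visually at up to 48 h.p.f. for dorsalization of the embryonic axis.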

Danio rerio [3] = species on record: Danio rerio; assay: Inhibition of BMPR1 in zebrafish assessed as severity of embryonic axis dorsalization at 7.5 uM treated at 3 hrs post-fertilization measured at 48 hrs; parameters: scale not given: the % may be the effect or the level left
Mus musculus [4] = species on record: Mus musculus; assay: Inhibition of ALK6-mediated Smad-8 phosphorylation in BMPR2 deficient mouse PASMC at 10 uM by immunoblot analysis
How it was run: (§2)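 BMPR-II–deficient mouse PASMCs (RPMI, 10% FBS) transiently transfected with constitutively active ALK2, ALK3 or ALK6 cDNA, or plasmid-only control. Incubated with or without compound (10 µM). Extracts lysed in SDS buffer, run on SDS-PAGE and immunoblotted for phospho-SMAD1/5/8; quantitated by phosphorimager.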

HepG2 = assay: Inhibition of hepcidin mRNA expression in human HepG2 cells at 10 uM […] by qRT-PCR analysis relative to control; assay type: functional
Hep 3B2 = assay: Inhibition of hepcidin mRNA expression in human Hep3B cells at 4 uM […] by qRT-PCR analysis; assay type: functional; conditions: 0.5 h
Mus musculus [5] = species on record: Mus musculus; assay: Inhibition of BMPR1-mediated Smad-5 phosphorylation in BMP4-stimulated mouse PASMC at 4 uM treated 30 mins before BMP4 challenge measured after 30 mins by immunoblot analysis
How it was run: (§3)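 Wild-type mouse PASMCs were kept in RPMI with 0.5% FCS for 24 h. They were preincubated with compound or vehicle for 30 min, then stimulated for 30 min with recombinant BMP2, BMP4, BMP6 or BMP7 at 10 ng ml−1. Lysates in SDS buffer were immunoblotted with anti-phospho-SMAD1/5/8. Total SMAD1 and α-tubulin served as loading controls, and bands were quantified by phosphorimager.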

Danio rerio [6] = species on record: Danio rerio; assay: Inhibition of BMPR1 in zebrafish assessed as penetrance of moderate embryonic axis dorsalization at 10 uM treated continuously from 4 hrs post-fertilization measured after 48 hrs; parameters: scale not given: the % may be the effect or the level left; how it was run: as §1
Danio rerio [7] = species on record: Danio rerio; assay: Toxicity in zebrafish assessed as mortality at 0.2 to 10 uM; assay type: organism-based; conditions: in vivo
Danio rerio [8] = species on record: Danio rerio; assay: Inhibition of BMPR1 in zebrafish assessed as penetrance of normal embryonic axis dorsalization at 10 uM treated at 4 to 8 hrs post-fertilization measured at 48 hrs; parameters: scale not given: the % may be the effect or the level left
Danio rerio [9] = species on record: Danio rerio; assay: Inhibition of BMPR1 in zebrafish assessed as severity of embryonic axis dorsalization at 10 uM treated at 4 to 8 hrs post-fertilization measured at 48 hrs; parameters: scale not given: the % may be the effect or the level left
Danio rerio [10] = species on record: Danio rerio; assay: Inhibition of BMPR1 in zebrafish assessed as penetrance of mild embryonic axis dorsalization at 0.5 uM treated at 3 hrs post-fertilization measured at 48 hrs; parameters: scale not given: the % may be the effect or the level left; how it was run: as §1
Danio rerio [11] = species on record: Danio rerio; assay: Inhibition of AMPK in zebrafish assessed as embryonic axis dorsalization at 10 uM treated at 3 hrs post-fertilization measured at 48 hrs; parameters: scale not given: the % may be the effect or the level left
Danio rerio [12] = species on record: Danio rerio; assay: Inhibition of BMPR1 in zebrafish assessed as penetrance of mild embryonic axis dorsalization at 10 uM treated at 2 to 4 hrs post-fertilization measured at 48 hrs; parameters: scale not given: the % may be the effect or the level left; how it was run: as §1
Mus musculus [13] = species on record: Mus musculus; assay: Inhibition of ALK2-mediated Id1 promoter activity in BMPR2 deficient mouse PASMC at 10 uM by immunoblot analysis
How it was run: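 BMPR-II–deficient mouse PASMCs at 50% confluence co-transfected with Id1 promoter firefly luciferase (BRE-Luc, 0.3 µg), caALK2, caALK3 or caALK6 (0.6 µg), and pRL-TK Renilla (0.2 µg). Compound (4–10 µM) or vehicle added 1 h after transfection. Activity read as firefly/Renilla ratio by dual luciferase assay; n = 3, mean ± s.d.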

Danio rerio [14] = species on record: Danio rerio; assay: Inhibition of BMPR1 in zebrafish assessed as penetrance of moderate embryonic axis dorsalization at 10 uM treated continuously from 8 hrs post-fertilization measured at 48 hrs; parameters: scale not given: the % may be the effect or the level left
Danio rerio [15] = species on record: Danio rerio; assay: Inhibition of BMPR1 in zebrafish assessed as penetrance of mild embryonic axis dorsalization at 10 uM treated continuously from 2 hrs post-fertilization measured after 48 hrs; parameters: scale not given: the % may be the effect or the level left; how it was run: as §1
[16] = Inhibition of Sprague-Dawley rat AMPK assessed as inhibition of [33P]ATP utilization after 30 mins by scintillation counting
Danio rerio [17] = assay: Inhibition of iron-dextran conjugate-induced Smad-1 phosphorylation in zebrafish at 23 ug/g, iv after 1 hr relative to control; assay type: functional
Danio rerio [18] = species on record: Danio rerio; assay: Inhibition of BMPR1 in zebrafish assessed as severity of embryonic axis dorsalization at 10 uM treated at 6 to 8 hrs post-fertilization measured at 48 hrs; parameters: scale not given: the % may be the effect or the level left
Mus musculus [19] = species on record: Mus musculus; assay: Inhibition of ALK6-mediated Smad-5 phosphorylation in BMPR2 deficient mouse PASMC at 10 uM by immunoblot analysis; how it was run: as §2
Mus musculus [20] = species on record: Mus musculus; assay: Inhibition of BMPR1-mediated Smad-1 phosphorylation in BMP7-stimulated mouse PASMC at 4 uM treated 30 mins before BMP7 challenge measured after 30 mins by immunoblot analysis; how it was run: as §3
Danio rerio [21] = species on record: Danio rerio; assay: Inhibition of BMPR1 in zebrafish assessed as penetrance of normal embryonic axis dorsalization at 7.5 uM treated at 3 hrs post-fertilization measured at 48 hrs; parameters: scale not given: the % may be the effect or the level left
Danio rerio [22] = species on record: Danio rerio; assay: Inhibition of BMPR1 in zebrafish assessed as penetrance of normal embryonic axis dorsalization at 10 uM treated continuously from 2 hrs post-fertilization measured after 48 hrs; parameters: scale not given: the % may be the effect or the level left
Danio rerio [23] = species on record: Danio rerio; assay: Inhibition of BMPR1 in zebrafish assessed as severity of embryonic axis dorsalization at 10 uM treated at 2 to 8 hrs post-fertilization measured at 48 hrs; parameters: scale not given: the % may be the effect or the level left
Danio rerio [24] = species on record: Danio rerio; assay: Inhibition of BMPR1 in zebrafish assessed as penetrance of moderate embryonic axis dorsalization at 10 uM treated continuously from 6 hrs post-fertilization measured at 48 hrs; parameters: scale not given: the % may be the effect or the level left; how it was run: as §1
Mus musculus [25] = species on record: Mus musculus; assay: Inhibition of BMPR1-mediated Smad-8 phosphorylation in BMP2-stimulated mouse PASMC at 4 uM treated 30 mins before BMP2 challenge measured after 30 mins by immunoblot analysis; how it was run: as §3
Mus musculus [26] = species on record: Mus musculus; assay: Inhibition of BMPR1-mediated Smad-8 phosphorylation in BMP4-stimulated mouse BMPR2 deficient PASMC at 4 uM treated 30 mins before BMP4 measured after 30 mins by immunoblot analysis
Mus musculus [27] = species on record: Mus musculus; assay: Inhibition of BMPR1-mediated Smad-1 phosphorylation in BMP2-stimulated mouse PASMC at 4 uM treated 30 mins before BMP2 challenge measured after 30 mins by immunoblot analysis
How it was run: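 PASMCs (wild-type or BMPR-II–deficient) were kept 24 h in RPMI with 0.5% FCS, preincubated 30 min with compound or vehicle, then stimulated 30 min with recombinant BMP (10 ng ml−1). Extracts in SDS-lysis buffer were immunoblotted for phospho-SMAD1/5/8, with total SMAD1 and α-tubulin as loading controls. Bands were quantitated by phosphorimager.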

**Q.** Which inhibition (Danio rerio [1]) does the source give for c1cc(-c2cnn3cc(-c4ccc(OCCN5CCCCC5)cc4)cnc23)ccn1 [DORSOMORPHIN] here?
**A.** The inhibition was “Active”.

**Q.** And the Activity (Danio rerio [2])?
**A.** Its Activity is 58%.

**Q.** What about the Activity (Danio rerio [3]) of the same molecule?
**A.** Its Activity is 100%.

**Q.** What about the inhibition (Mus musculus [4]) of the same molecule?
**A.** Its inhibition is “Active”.

**Q.** And the “fold change (FC)” value (HepG2)?
**A.** The value was 50.

**Q.** And the inhibition at 4 µM (Hep 3B2)?
**A.** Its inhibition at 4 µM is 27%.

**Q.** And the inhibition (Mus musculus [5])?
**A.** The inhibition was “Active”.

**Q.** What about the Activity (Danio rerio [6]) of the same molecule?
**A.** Its Activity is 100%.

**Q.** What about the Activity (Danio rerio [7]) of the same molecule?
**A.** Its Activity is “Non-toxic”.

**Q.** What about the Activity (Danio rerio [8]) of the same molecule?
**A.** Its Activity is 0%.

**Q.** And the Activity (Danio rerio [9])?
**A.** Its Activity is 0%.

**Q.** And the Activity (Danio rerio [10])?
**A.** The Activity was 0%.

**Q.** What about the Activity (Danio rerio [11]) of the same molecule?
**A.** The Activity was 100%.

**Q.** What about the Activity (Danio rerio [12]) of the same molecule?
**A.** The Activity was 10%.

**Q.** What about the inhibition (Mus musculus [13]) of the same molecule?
**A.** The inhibition was “Dose-dependent effect”.

**Q.** And the Activity (Danio rerio [14])?
**A.** Its Activity is 0%.

**Q.** What about the Activity (Danio rerio [15]) of the same molecule?
**A.** Its Activity is 0%.

**Q.** What about the Ki [16] of the same molecule?
**A.** Its Ki is 10 µM.

**Q.** What about the “fold change (FC)” value (Danio rerio [17]) of the same molecule?
**A.** Its value is 3.

**Q.** And the Activity (Danio rerio [18])?
**A.** The Activity was 0%.

**Q.** What about the inhibition (Mus musculus [19]) of the same molecule?
**A.** The inhibition was “Active”.

**Q.** And the inhibition (Mus musculus [20])?
**A.** The inhibition was “Active”.

**Q.** And the Activity (Danio rerio [21])?
**A.** Its Activity is 0%.

**Q.** And the Activity (Danio rerio [22])?
**A.** The Activity was 0%.

**Q.** What about the Activity (Danio rerio [23]) of the same molecule?
**A.** Its Activity is 100%.

**Q.** And the Activity (Danio rerio [24])?
**A.** Its Activity is 78%.

**Q.** What about the inhibition (Mus musculus [25]) of the same molecule?
**A.** The inhibition was “Active”.

**Q.** And the inhibition (Mus musculus [26])?
**A.** The inhibition was “Active”.

**Q.** What about the inhibition (Mus musculus [27]) of the same molecule?
**A.** Its inhibition is “Active”.
